Two molecules from ChEMBL document CHEMBL2034938, “Convenient synthesis of novel geiparvarin analogs with potential anti-cancer activity via click chemistry” (Eur J Med Chem, 2012) can be followed below.

Experiment [1] can be described thus: Cytotoxicity against human L02 cells by after 48 hrs by MTT assay. Type of experiment: cell-based. Particulars: L02, 48 h. The procedure, abridged:
(§1)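 MTT assay; cell lines obtained from Shanghai Institute of Biological Sciences, CAS. Compounds in DMSO stock (10 g/L), diluted in medium just before use. Cells seeded at 8000/well; compound added 24 h later, in duplicate. After 48 h at 37 °C, 5% CO₂, MTT (5 mg/mL in PBS) added for 4 h. Formazan dissolved in DMSO; absorbance read at 570 nm. IC50 taken as the concentration giving 50% growth inhibition.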

Experiment [2] has as its system A549. The experiment can be described thus: Cytotoxicity against human A549 cells by after 48 hrs by MTT assay. Type of experiment: functional, cell-based. Particulars: A549, 48 h. The procedure, abridged: as §1
In experiment [3] the test system is HeLa. The experiment can be described thus: Cytotoxicity against human HeLa cells by after 48 hrs by MTT assay. Type of experiment: functional, cell-based. The procedure, abridged: as §1
Experiment [4] in a line: Cytotoxicity against human QGY7701 cells by after 48 hrs by MTT assay. The conditions noted are these: QGY7701, 48 h. Type of experiment: functional, cell-based. The procedure, abridged: as §1
The subject of experiment [5] is SW480. Kind of experiment: Cytotoxicity against human SW480 cells by after 48 hrs by MTT assay. Type of experiment: functional, cell-based. The conditions noted are these: SW480, 48 h. The procedure, abridged:
as §1

Experiment [6] concerns SGC-7901. The experiment can be described thus: Cytotoxicity against human SGC7901 cells by after 48 hrs by MTT assay. Type of experiment: functional, cell-based. Particulars: SGC-7901, 48 h. The procedure, abridged:
as §1

The test system of experiment [7] is MDA-MB-231. The experiment can be described thus: Cytotoxicity against human MDA-MB-231 cells by after 48 hrs by MTT assay. Type of experiment: functional, cell-based. The conditions noted are these: MDA-MB-231, 48 h. The procedure, abridged:
as §1

The subject of experiment [8] is A549. The experiment can be described thus: Induction of apoptosis in human A549 cells assessed as viable cells at 1 uM after 48 hrs by annexinV/propidium iodide staining-based flow cytometric analysis ( Rvb = 95.96%). The conditions noted are these: A549, 48 h, read-out: Activity. Type of experiment: functional.
For experiment [9], the system named is A549. The experiment can be described thus: Induction of apoptosis in human A549 cells assessed as early apoptotic cells at 1 uM after 48 hrs by annexinV/propidium iodide staining-based flow cytometric analysis ( Rvb = 0.15%). Type of experiment: functional.
In experiment [10] the test system is A549. Kind of experiment: Induction of apoptosis in human A549 cells assessed as late apoptotic cells at 1 uM after 48 hrs by annexinV/propidium iodide staining-based flow cytometric analysis (reference value: 0.16%). Type of experiment: functional.
The test system of experiment [11] is A549. Kind of experiment: Induction of apoptosis in human A549 cells assessed as viable cells at 2 uM after 48 hrs by annexinV/propidium iodide staining-based flow cytometric analysis ( Rvb = 95.96%). Type of experiment: functional. Particulars: A549, 48 h, read-out: Activity.
Experiment [12] deals with A549. The experiment can be described thus: Induction of apoptosis in human A549 cells assessed as early apoptotic cells at 2 uM after 48 hrs by annexinV/propidium iodide staining-based flow cytometric analysis ( Rvb = 0.15%). Type of experiment: functional.
The subject of experiment [13] is A549. Kind of experiment: Induction of apoptosis in human A549 cells assessed as late apoptotic cells at 2 uM after 48 hrs by annexinV/propidium iodide staining-based flow cytometric analysis (reference value: 0.16%). Type of experiment: functional.
For experiment [14], the system named is A549. Kind of experiment: Induction of apoptosis in human A549 cells assessed as viable cells at 4 uM after 48 hrs by annexinV/propidium iodide staining-based flow cytometric analysis ( Rvb = 95.96%). Type of experiment: functional. The conditions noted are these: A549, 48 h, read-out: Activity.
Experiment [15] has as its system A549. The experiment can be described thus: Induction of apoptosis in human A549 cells assessed as early apoptotic cells at 4 uM after 48 hrs by annexinV/propidium iodide staining-based flow cytometric analysis ( Rvb = 0.15%). Type of experiment: functional.
In experiment [16] the test system is A549. The experiment can be described thus: Induction of apoptosis in human A549 cells assessed as late apoptotic cells at 4 uM after 48 hrs by annexinV/propidium iodide staining-based flow cytometric analysis (reference value: 0.16%). Type of experiment: functional.
The test system of experiment [17] is A549. Kind of experiment: Induction of apoptosis in human A549 cells assessed as viable cells at 8 uM after 48 hrs by annexinV/propidium iodide staining-based flow cytometric analysis ( Rvb = 95.96%). Type of experiment: functional. The conditions noted are these: A549, 48 h, read-out: Activity.
Experiment [18] has as its system A549. Kind of experiment: Induction of apoptosis in human A549 cells assessed as early apoptotic cells at 8 uM after 48 hrs by annexinV/propidium iodide staining-based flow cytometric analysis ( Rvb = 0.15%). Type of experiment: functional.
Experiment [19] concerns A549. Kind of experiment: Induction of apoptosis in human A549 cells assessed as late apoptotic cells at 8 uM after 48 hrs by annexinV/propidium iodide staining-based flow cytometric analysis (reference value: 0.16%). Type of experiment: functional.
Experiment [20] has as its system A549. The experiment can be described thus: Induction of apoptosis in human A549 cells after 48 hrs by annexinV/propidium iodide staining-based flow cytometric analysis. Type of experiment: functional, cell-based.
In experiment [21] the test system is A549. Kind of experiment: Induction of apoptosis in human A549 cells assessed as necrotic cells at 2 uM after 48 hrs by annexinV/propidium iodide staining-based flow cytometric analysis (reference value: 3.72%). The conditions noted are these: A549, 48 h.
Experiment [22] deals with A549. The experiment can be described thus: Induction of apoptosis in human A549 cells assessed as necrotic cells at 4 uM after 48 hrs by annexinV/propidium iodide staining-based flow cytometric analysis (reference value: 3.72%). Particulars: A549, 48 h.
For experiment [23], the system named is A549. Kind of experiment: Induction of apoptosis in human A549 cells assessed as necrotic cells at 8 uM after 48 hrs by annexinV/propidium iodide staining-based flow cytometric analysis (reference value: 3.72%). The conditions noted are these: A549, 48 h.

Bounds are passed on as bounds.

`O=c1ccoc2cc(OCc3cn(Cc4ccc(Cl)cc4Cl)nn3)ccc12`: the concentration for half-maximal inhibition (IC50) in [1] is > 300 µM; in experiment [2] it was 5.26 µM; in [3], 80.6 µM; in [4], 13.3 µM; in experiment [5], > 100 µM; in experiment [6], > 100 µM. In addition, in [7], the half-inhibitory concentration (IC50) was > 100 µM. In experiment [8], the viability at 1 µM stood at 88.4%. Also, the Activity in experiment [9] is listed as 7.13%; in experiment [10], 2.31%; in experiment [12], 17.62%; in [13] it was 3.56%; in experiment [15], 28.45%; in experiment [16] it was 3.55%. For the same molecule, the results for the Activity in experiment [18], in experiment [19] and in experiment [20] were 29.73%, 3.33% and “Dose-dependent effect”, respectively. Moreover, the viability at 2 µM in [11] was 76.4%. Also, the viability at 4 µM in experiment [14] was 65.8%. Also, the viability at 8 µM in experiment [17] was found to be 65.3%. In addition, the necrotic cells at 2 µM in [21] was determined as 2.42%. For the same molecule, the necrotic cells at 4 µM in experiment [22] stood at 2.19%. For the same molecule, the necrotic cells at 8 µM in experiment [23] worked out at 1.64%.

For `O=c1ccoc2cc(OCc3cn(Cc4cccc([N+](=O)[O-])c4)nn3)ccc12`, the IC50 in [1] was > 300 µM; in experiment [2], 9.45 µM; in experiment [3] it was 17.3 µM; in experiment [4], 14.1 µM; in [5] it was > 100 µM; in [6], > 100 µM. The 50% inhibitory concentration (IC50) in experiment [7] was > 100 µM. For the same molecule, the viability at 1 µM in experiment [8] is 86.7%. Also, the Activity in experiment [9] amounted to 8.07%; in experiment [10], 3%; in experiment [12], 10.87%; in experiment [13], 3.39%; in [15], 13.55%; in [16] it was 6.36%. Moreover, the Activity in [18] was 21.54%; in experiment [19] it was 5.68%. Further, the viability at 2 µM in experiment [11] is 80.1%. Also, the viability at 4 µM in experiment [14] stood at 74.7%. For the same molecule, in [17], the viability at 8 µM stood at 70.6%. Also, in experiment [21], the necrotic cells at 2 µM is 5.68%. Moreover, the necrotic cells at 4 µM in experiment [22] came to 5.44%. Besides, in experiment [23], the necrotic cells at 8 µM is 4.16%.
